CHRM1 PAM: potentiates human M1 receptor response to acetylcholine; CHO-K1 hM1, Fluo-8 calcium fluorescence, ACh EC20; 0% = ACh EC20, 100% = maximal ACh; activation, % at 3 µM; actives 0.088% (n = 360,000); in the data active = activation above about 19%, passing the limit was not always enough
CHRM1 agonist: human M1 muscarinic receptor agonism; P11229; CHO-K1 hM1, Fluo-8 calcium fluorescence, agonist mode; 0% DMSO, 100% acetylcholine EC100; activation, % at 3 µM; actives 0.33% (n = 360,000);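 active = activation above the run's mean compound activation plus 3 SD, cut at about 16% in these data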;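 also: peak over basal fluorescence ratio within a 140 s kinetic read after compound addition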
CHRM1 antagonist: human CHRM1 antagonism | AID 588852 | actives 1.3% (n = 360,000) | P11229 | CHO-K1 hM1, Fluo-8 calcium fluorescence, ACh EC80 antagonist | inhibition, % at 3 µM;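 active = percent inhibition above its own plate's cutoff, namely the mean of that plate's compound wells plus 3 SD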;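 also: peak over basal fluorescence ratio during 140 s after agonist addition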
HTR2A ag: mouse HTR2A agonism via beta-arrestin recruitment. CHO-K1 mHTR2A beta-arrestin complementation, luminescence; percent of 30 µM serotonin response. activation, % at 7.6 µM. actives 0.66% (n = 360,000). AID 624169;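 active = activation above a run cutoff, the mean activation of all tested compounds plus 3 SD, cut at about 14% in these data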
Target sequence (P35363 whole entry, looked up): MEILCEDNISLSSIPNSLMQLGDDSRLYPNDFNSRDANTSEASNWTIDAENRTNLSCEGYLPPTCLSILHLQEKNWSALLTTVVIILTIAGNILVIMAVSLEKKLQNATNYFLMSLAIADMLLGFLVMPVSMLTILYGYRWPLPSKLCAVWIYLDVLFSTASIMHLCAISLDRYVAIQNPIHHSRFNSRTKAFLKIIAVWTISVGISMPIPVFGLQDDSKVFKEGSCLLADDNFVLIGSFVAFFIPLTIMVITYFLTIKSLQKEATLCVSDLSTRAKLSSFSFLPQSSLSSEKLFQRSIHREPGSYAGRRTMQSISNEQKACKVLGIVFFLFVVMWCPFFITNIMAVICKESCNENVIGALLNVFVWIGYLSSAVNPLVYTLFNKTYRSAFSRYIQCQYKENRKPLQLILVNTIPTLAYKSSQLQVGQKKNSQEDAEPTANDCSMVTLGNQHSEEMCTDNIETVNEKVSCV
TAAR1 ag: agonists of human TAAR1; AID 624467; Q96RJ0; actives 0.99% (n = 360,000); CHO RD-HGA16 TAAR1, Fluo-8 calcium fluorescence; vehicle wells 0%, saturating PEA agonist 100%; activation, % at 3 µM;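 active = activation above the mean activation of all test compounds in the run plus 3 SD, cut at about 38% in these data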
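test system = CHO RD-HGA16 cells carrying human TAAR1 plus Gα16 | schedule = 17-24 h seeding, 75 min 37 °C dye, 30 min RT | compound dosing = 3 µM single concentration | control set = DMSO and PEA EC100 | replicates = n 1 | signal = Fluo-8 fluorescence, 5 s baseline then 140 s kinetic read | measure = percent activation vs PEA EC100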
TAAR1 antag: human TAAR1 antagonism; actives 1.5% (n = 360,000); inhibition, % at 3 µM; CHO RD-HGA16 TAAR1, Fluo-8 calcium fluorescence, antagonist;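 active = inhibition above a per-plate cutoff, the mean inhibition of test compounds on that plate plus 3 SD, cut at about 49% in these data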
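Assay system: CHO-derived RD-HGA16 cells stably expressing human TAAR1 plus Gα16. Timing: 140 s kinetic read after compound, 140 s after agonist. Technique: kinetic Fluo-8 calcium fluorescence measurement. Measure: % inhibition of agonist calcium response.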
TAAR1 ag conf: confirmation of human TAAR1 agonists. shares compounds with TAAR1 ag. CHO RD-HGA16 TAAR1, Fluo-8 calcium fluorescence; scaled: DMSO 0%, maximal phenethylamine 100%. activation, % at 3 µM. actives 82% (n = 2,400). AID 651783;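 active = activation above a cutoff set at the run's mean compound activation plus 3 SD, cut at about 39% in these data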
Ga16 ag counter: nonselective agonism, TAAR1 counter-screen; activation, % at 3 µM; shares compounds with TAAR1 ag; AID 651787; actives 50% (n = 2,400); CHO-Ga16 parental, Fluo-8 calcium fluorescence; normalized to maximal ATP response, DMSO zero;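 active = activation above the run cutoff, the mean activation over all tested wells plus 3 SD, cut at about 12% in these data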
TAAR1 desensitize: human TAAR1 agonist that also desensitizes the receptor | CHO RD-HGA16 hTAAR1, Fluo-8 calcium, beta-PEA response inhibition | AID 651951 | inhibition, % at 3 µM | shares compounds with TAAR1 ag | actives 46% (n = 2,400);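 active = inhibition above the run cutoff, the mean inhibition of all test compounds plus 3 SD, cut at about 49% in these data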;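 also: beta-PEA stimulus applied at its EC80; loss of beta-PEA calcium signal after compound pretreatment read as receptor desensitization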
Ga16 nonsel ant: counter-screen for TAAR1 agonists: nonselective Ga16 antagonists; shares compounds with TAAR1 ag; CHO-Ga16 ATP-induced calcium, Fluo-8 fluorescence; inhibition, % at 3 µM; actives 39% (n = 2,400); AID 651952;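 active = inhibition above the plate's mean compound inhibition plus 3 SD, computed per plate, cut at about 22% in these data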
A number is an active result; . = inactive; / = no result given. Hits are enriched below; roughly 3.9% of the tested compounds scored in any of these assays.

SMILES	CHRM1 PAM	CHRM1 agonist	CHRM1 antagonist	HTR2A ag	TAAR1 ag	TAAR1 antag	TAAR1 ag conf	Ga16 ag counter	TAAR1 desensitize	Ga16 nonsel ant
Cc1nnc(SCC(=O)NCCC2=CCCCC2)[nH]c1=O	.	.	.	.	74	69	95	.	88	.
CCOc1ccccc1NC(=O)CCc1nnc2ccc(N3CCC4(CC3)OCCO4)nn12	.	.	.	.	.	.	/	/	/	/
CC(CNC(=O)[C@@H](Cc1ccccc1)NC(=O)[C@H]1O[C@@H](n2cnc3c(=O)[nH]c(N)nc32)[C@H](O)[C@@H]1O)c1ccccc1 (some centres not stated)	/	/	/	/	/	/	/	.	/	.
CCOC(=O)c1cccc(NC(=O)CCS(=O)(=O)c2cccs2)c1	.	.	.	.	.	.	/	/	/	/
NNC(=O)c1cc(-c2cccs2)nc2ccccc12	.	.	.	.	.	.	/	/	/	/
COc1cc(C(=O)NCC(=O)N2CCN(S(=O)(=O)c3ccccc3C(F)(F)F)CC2)cc(OC)c1OC	.	.	.	.	.	.	/	/	/	/
CC(=O)Nc1ccc(NC(=O)C(=O)NCC(c2ccco2)N2CCc3ccccc3C2)cc1 (configuration not stated)	.	.	.	.	78	.	93	.	.	.
O=C1NCCN1CCNc1nc(NCc2ccccc2)nc2ccsc12	.	47.1	69.5	.	89.0	99.7	95.1	66.2	105.8	93.0
CCCCC(=O)N(C)c1c(CC)nc2c(OCC(=O)c3ccc(F)cc3)cccn12	.	.	.	.	.	.	/	/	/	/
CC(C)(C)c1csc(NC(=O)C2COc3ccccc3O2)n1 (configuration not stated)	.	.	.	.	.	.	/	/	/	/
CCC(c1nnnn1Cc1ccco1)N(CCc1ccccc1)Cc1cc2cc(C)ccc2[nH]c1=O (configuration not stated)	.	.	.	.	/	/	/	.	/	.
O=[N+]([O-])c1ccc(CN2CCCCCC2)cc1	.	.	.	.	.	.	/	/	/	/
Cc1c(Cl)c(C(=O)N2CCCCCC2)nn1C	.	.	.	.	.	.	/	/	/	/
COc1ccc2sc(N(CCCN(C)C)C(=O)c3ccc(S(=O)(=O)N4CCCC4)cc3)nc2c1	.	.	.	.	.	.	/	/	/	/
CC(=O)c1c(C)[nH]c(C(=O)Nc2nc(-c3ccc(Cl)cc3)cs2)c1C	.	.	.	.	.	.	/	/	/	/
O=C(N=Nc1c(O)n(C2OC(=O)c3ccccc32)c2ccccc12)c1ccc(O)cc1 (configuration not stated)	.	.	.	.	71	.	.	.	.	.
O=C1/C(=C\c2cc([N+](=O)[O-])ccc2O)SC(=S)N1Cc1ccc(Cl)cc1	.	23	36	.	84	87	113	121	102	97
COc1ccc(C2SCCN2C(=S)Nc2ccc(F)cc2)cc1 (configuration not stated)	.	.	.	.	.	.	/	/	/	/
O=C(c1ccc(S(=O)(=O)Nc2ccccc2)cc1)N1CCCC(C(F)(F)F)C1 (configuration not stated)	.	31	.	.	116	65	99	58	57	30
O=C(c1nc2ccccn2c1CNCC1OCCc2ccccc21)N1CCOCC1 (configuration not stated)	.	.	.	.	/	/	/	.	/	.
Cc1cnc(NC(=O)CCCSc2nc3ccccc3s2)s1	.	.	.	.	53	61	.	.	.	.
Cc1cc(C)n2nc(C(=O)OCC(=O)N3CC(C)CC(C)C3)nc2n1 (configuration not stated)	.	.	.	.	.	.	/	/	/	/
CC(CNC(=O)[C@H]1O[C@@H](n2cnc3c(=O)[nH]c(N)nc32)[C@H](O)[C@@H]1O)c1ccccc1 (some centres not stated)	/	/	/	/	84	66	94	.	80	.
CCCCCCCCN1C(=O)[C@H](CC(=O)NCCc2ccccc2OC)C[C@@]2(C(=O)OC)CC(C)(C)CC=C12	/	/	/	.	44.1	.	60.1	.	.	.
Cc1ccn2c(CNCC3OCCc4ccccc43)c(C(=O)N3CCCCCC3)nc2c1 (configuration not stated)	.	.	.	.	84	.	81	.	71	.
SMILES	CHRM1 PAM	CHRM1 agonist	CHRM1 antagonist	HTR2A ag	TAAR1 ag	TAAR1 antag	TAAR1 ag conf	Ga16 ag counter	TAAR1 desensitize	Ga16 nonsel ant
c1ccc(-n2nnnc2-c2cccc3ccccc23)cc1	.	.	.	.	.	.	/	/	/	/
Cc1c(Br)c([N+](=O)[O-])nn1CC(=O)N1CCc2ccccc2C1	.	.	.	.	63	.	60	.	.	.
Cc1ccc2sc(N(CCCN(C)C)C(=O)c3ccc(S(=O)(=O)N(C)C4CCCCC4)cc3)nc2c1C	.	.	.	.	53	.	.	13	.	.
CCOc1ccc(NS(=O)(=O)c2ccc(C(=O)NCC(c3ccco3)N3CCCCC3)cc2)cc1 (configuration not stated)	.	.	.	.	84	.	91	41	54	38
Cn1cc(CN2CCc3ccccc3C2)c2ccccc21	.	.	.	.	67	.	85	.	.	.
O=C(NCC(c1ccco1)N1CCc2ccccc2C1)C(=O)Nc1ccc(F)cc1F (configuration not stated)	.	.	.	.	58	.	41	.	.	.
O=C(Nc1ccccc1)Nc1ccc(NC(=O)c2ccccc2O)cc1	.	.	.	.	70	81	101	13	97	30
S=c1[nH]ccn1CCc1ccccc1	.	.	.	.	62	.	64	.	.	.
COc1cc(CN2CCNC(=O)C2CC(=O)N2CCc3ccccc3C2)cc(OC)c1 (configuration not stated)	.	.	.	.	66	.	68	.	.	.
CCOC(=O)c1ccccc1NC(=O)Cc1c(C(=O)O)n(C)c2ccccc12	.	.	.	.	.	.	/	/	/	/
S=C(Nc1ccccc1Cl)NC1CC2CCCC(C1)N2C1CC1 (configuration not stated)	.	.	.	.	.	.	/	/	/	/
CC(C)[C@H](NS(=O)(=O)c1cccc(C(F)(F)F)c1)C(=O)OCC(=O)NC(=O)NCc1ccco1	.	.	.	.	.	.	/	/	/	/
CCOC(=O)c1c(NC(=O)CSc2nnc(C)s2)sc2c1CCCCC2	.	.	.	.	58	.	40	23	.	.
C=CCNCCCCOc1ccc(OCc2ccccc2)cc1	.	.	.	.	53	.	70	15	.	.

Screens: PubChem BioAssay, The Scripps Research Institute Molecular Screening Center
